These results are taken from PubChem BioAssay AID588818 (Broad Institute, 2011).

The experiment deals with ldlA[mSR-BI] cells, [3H]cholesterol efflux to HDL. The experiment in a line: effect on free cholesterol efflux to HDL, late-stage follow-up, mechanism study for SR-BI HDL uptake inhibitor project, ldlA[mSR-BI] cells, powder samples (AID 588818). The settings on record: at 1 µM; hits give low values. Put shortly: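 system = ldlA[mSR-BI] cells carrying a [3H]cholesterol label | measured by = liquid scintillation counting of [3H]cholesterol in medium and cells | timing = 24-h 1% FAF-BSA equilibration, 1-h compound preincubation, 2-h HDL exposure | also added = HDL, 100 µg/mL final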

With `O=C(Nc1ccc(-c2nc3cc(NC(=O)c4ccccc4[N+](=O)[O-])ccc3o2)cc1)c1ccccc1[N+](=O)[O-]`, the cholesterol efflux relative to neutral control is 5.29%.
With `CCOC(=O)N1CCC(NC(=O)c2ccc3c(c2)N(Cc2ccc(F)cc2)CCS3)CC1`, the cholesterol efflux relative to neutral control is 14.1%.
Consider `O=C(Nc1ccc(-c2nc3cc(NC(=O)c4ccc(NC(=O)c5cccc6ccccc56)cc4)ccc3[nH]2)cc1)c1ccc(NC(=O)c2cccc3ccccc23)cc1`, for which the cholesterol efflux relative to neutral control is 10.3%.
With `CCC(=O)N1CCc2cc(-c3csc(NC(=O)c4ccco4)n3)ccc21`, the cholesterol efflux relative to neutral control is 11.5%.
In the case of `COc1ccc(-c2nnn(CC(=O)N(C3CCCCC3)C(C)C(=O)NC3CCCC3)n2)cc1OC` (stereo not given), the cholesterol efflux relative to neutral control is 13.1%.
